Measurements published in ChEMBL document CHEMBL1649126, “Debio 025, a cyclophilin binding molecule, is highly efficient in clearing hepatitis C virus (HCV) replicon-containing cells when used alone or in combination with specifically targeted antiviral therapy for HCV (STAT-C) inhibitors” (Antimicrob Agents Chemother, 2009).
Calls of active or inactive are those of the source. The calls are words filed in the database; no cut-off is given here.

How the values were obtained:
Hepatitis C virus [1] = test: Antiviral activity against R479-resistant HCV genotype 1b infected in human Huh-9-13 cells assessed as reduction in viral replication after 3 days by quantitative RT-PCR; type: functional, organism-based, Hepacivirus hominis; settings: 72 h
Outline: (§1)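 Huh 9-13 cells carrying a subgenomic HCV replicon were seeded at 5 x 10^3 cells/well in medium with G418 and incubated 24 h at 37°C. Serial dilutions were then added in G418-free medium for 3 days. Cells were lysed, heated 15 min at 75°C, and replicon RNA was quantified by RT-qPCR against a neomycin plasmid standard. EC50 is the 50% RNA reduction versus untreated cells.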

Hepatitis C virus [2] = test: Antiviral activity against VX 950-resistant HCV genotype 1b infected in human Huh-9-13 cells assessed as reduction in viral replication after 3 days by quantitative RT-PCR; type: functional, organism-based, Hepacivirus hominis; settings: 72 h; outline: as §1
Hepatitis C virus [3] = test: Antiviral activity against cyclosporine-resistant HCV genotype 1b infected in human Huh-9-13 cells assessed as reduction in viral replication after 3 days by quantitative RT-PCR; type: functional, organism-based, Hepacivirus hominis; settings: 72 h; outline: as §1
Hepatitis C virus [4] = test: Antiviral activity against compound-resistant HCV genotype 1b infected in human Huh-9-13 cells assessed as reduction in viral replication after 3 days by quantitative RT-PCR; type: functional, organism-based, Hepacivirus hominis; settings: 72 h; outline: as §1
Hepatitis C virus [5] = test: Antiviral activity against HCV genotype 1b infected in human Huh-9-13 cells assessed as reduction in viral replication after 3 days by quantitative RT-PCR; type: functional, organism-based, Hepacivirus hominis; settings: 72 h; outline: as §1
Hepatitis C virus [6] = test: Antiviral activity against BILN 2061-resistant HCV genotype 1b infected in human Huh-9-13 cells assessed as reduction in viral replication after 3 days by quantitative RT-PCR; type: functional, organism-based, Hepacivirus hominis; settings: 72 h; outline: as §1
Hepatitis C virus [7] = test: Antiviral activity against 2'-C-methyl-2'-fluoro-cytidine-resistant HCV genotype 1b infected in human Huh-9-13 cells assessed as reduction in viral replication after 3 days by quantitative RT-PCR; type: functional, organism-based, Hepacivirus hominis; settings: 72 h; outline: as §1
Hepatitis C virus [8] = test: Antiviral activity against HCV genotype 1b infected in human Huh-9-13 cells assessed as reduction in viral replication selected after 7 passages at 15 uM by quantitative RT-PCR relative to wild type virus; type: functional, Hepacivirus hominis
Outline: (§2)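 Resistant replicons were selected by passaging Huh 9-13 cells under 1 mg/ml G418 with gradually increasing inhibitor concentrations.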

Hepatitis C virus [9] = test: Antiviral activity against HCV genotype 1b infected in human Huh-9-13 cells assessed as reduction in viral replication selected at 0.1 uM by quantitative RT-PCR; type: functional, organism-based; settings: Hepacivirus hominis
Hepatitis C virus [10] = test: Antiviral activity against HCV genotype 1b infected in human Huh-9-13 cells assessed as reduction in viral replication selected after 5 passages at 4 uM by quantitative RT-PCR; type: functional, organism-based; settings: Hepacivirus hominis; outline: as §2
Hepatitis C virus [11] = test: Antiviral activity against HCV genotype 1b infected in human Huh-9-13 cells assessed as reduction in viral replication selected at 0.5 uM by quantitative RT-PCR; type: functional, organism-based; settings: Hepacivirus hominis
Hepatitis C virus [12] = test: Antiviral activity against HCV genotype 1b infected in human Huh-9-13 cells assessed as reduction in viral replication selected after 5 passages at 4 uM by quantitative RT-PCR relative to wild type virus; type: functional, Hepacivirus hominis; outline: as §2
Hepatitis C virus [13] = test: Antiviral activity against HCV genotype 1b infected in human Huh-9-13 cells assessed as reduction in viral replication selected after 3 passages at 1 ug/ml by quantitative RT-PCR […]; type: functional, organism-based; settings: Hepacivirus hominis
[14] = Cytotoxicity against human Huh-9-13 cells at 5 ug/ml after 3 days by MTT assay; type: cell-based; settings: 72 h
Hepatitis C virus [15] = test: Antiviral activity against HCV genotype 1b infected in human Huh-9-13 cells assessed as reduction in viral replication selected after 1 passages at 5 ug/ml by quantitative RT-PCR; type: functional, Hepacivirus hominis
Outline: (§3)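 Huh 9-13 replicon cells were seeded at 3 x 10^5 per 25-cm2 flask without G418, with compound. They were passaged at about 90% confluence and reseeded at 3 x 10^5 with the same concentration. HCV RNA was measured by RT-qPCR at each passage as % of the untreated control at the same passage. In rebound, compound was removed and G418 (1,000 µg/ml) restored.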

Hepatitis C virus [16] = test: Antiviral activity against HCV genotype 1b infected in human Huh-9-13 cells assessed as reduction in viral replication selected after 1 passages at 0.82 uM by quantitative RT-PCR; type: functional, Hepacivirus hominis; outline: as §3
Hepatitis C virus [17] = test: Antiviral activity against HCV genotype 1b infected in human Huh-9-13 cells assessed as reduction in viral replication selected after 2 passages at 1 ug/ml by quantitative RT-PCR; type: functional, organism-based; settings: Hepacivirus hominis; outline: as §3
[18] = Cytotoxicity against human Huh-9-13 cells at 1 ug/ml after 3 days by MTT assay; type: cell-based; settings: 72 h
Hepatitis C virus [19] = test: Antiviral activity against HCV genotype 1b infected in human Huh-9-13 cells assessed as reduction in viral replication selected after 7 passages at 30 ug/ml by quantitative RT-PCR […]; type: functional, organism-based; settings: Hepacivirus hominis
Hepatitis C virus [20] = test: Antiviral activity against HCV genotype 1b infected in human Huh-9-13 cells assessed as reduction in viral replication selected after 7 passages at 5 ug/ml by quantitative RT-PCR […]; type: functional, organism-based; settings: Hepacivirus hominis
Hepatitis C virus [21] = test: Antiviral activity against HCV genotype 1b infected in human Huh-9-13 cells assessed as reduction in viral replication selected after 7 passages at 0.25 ug/ml by quantitative RT-PCR; type: functional, organism-based; settings: Hepacivirus hominis
Outline: (§4)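 Clearance-rebound in Huh 9-13 replicon cells over seven consecutive passages without G418, using twofold dilutions from 0.50 to 0.016 µg/ml. Rebound passages omitted compound under 1,000 µg/ml G418. Remaining HCV RNA was measured by RT-qPCR each passage as % of the untreated control at the same passage number.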

Hepatitis C virus [22] = test: Antiviral activity against HCV genotype 1b infected in human Huh-9-13 cells assessed as reduction in viral replication selected after 2 passages at 5 ug/ml by quantitative RT-PCR; type: functional, organism-based; settings: Hepacivirus hominis; outline: as §3
[23] = Cytotoxicity against human Huh-9-13 cells at 30 ug/ml after 3 days by MTT assay; type: cell-based; settings: 72 h
Hepatitis C virus [24] = test: Antiviral activity against HCV genotype 1b infected in human Huh-9-13 cells assessed as reduction in viral replication selected after 8 passages at 0.25 ug/ml by quantitative RT-PCR; type: functional, organism-based; settings: Hepacivirus hominis; outline: as §4
Hepatitis C virus [25] = test: Antiviral activity against HCV genotype 1b infected in human Huh-9-13 cells assessed as reduction in viral replication selected after 6 passages at 2 uM by quantitative RT-PCR relative to wild type virus; type: functional, Hepacivirus hominis; outline: as §2
Hepatitis C virus [26] = test: Antiviral activity against HCV genotype 1b infected in human Huh-9-13 cells assessed as reduction in viral replication selected after 6 passages at 2 uM by quantitative RT-PCR; type: functional, organism-based; settings: Hepacivirus hominis; outline: as §2
Hepatitis C virus [27] = test: Antiviral activity against HCV genotype 1b infected in human Huh-9-13 cells assessed as reduction in viral replication selected after 2 passages at 30 ug/ml by quantitative RT-PCR; type: functional, organism-based; settings: Hepacivirus hominis; outline: as §3
Hepatitis C virus [28] = test: Antiviral activity against HCV genotype 1b infected in human Huh-9-13 cells assessed as reduction in viral replication selected after 3 passages at 30 ug/ml by quantitative RT-PCR; type: functional, organism-based; settings: Hepacivirus hominis; outline: as §3
Hepatitis C virus [29] = test: Antiviral activity against HCV genotype 1b infected in human Huh-9-13 cells assessed as reduction in viral replication selected after 5 passages at 1 uM by quantitative RT-PCR; type: functional, organism-based; settings: Hepacivirus hominis; outline: as §2
Hepatitis C virus [30] = test: Antiviral activity against HCV genotype 1b infected in human Huh-9-13 cells assessed as reduction in viral replication selected after 5 passages at 1 uM by quantitative RT-PCR relative to wild type virus; type: functional, Hepacivirus hominis

SMILES	EC50 (Hepatitis C virus [1])	EC50 (Hepatitis C virus [2])	EC50 (Hepatitis C virus [3])	EC50 (Hepatitis C virus [4])	EC50 (Hepatitis C virus [5])	EC50 (Hepatitis C virus [6])	EC50 (Hepatitis C virus [7])	other results
C[C@@]1(O)[C@H](O)[C@@H](CO)O[C@H]1n1ccc(N)nc1=O	1160 nM	1010 nM	210 nM	110 nM	410 nM	40 nM	30200 nM	
C/C=C/C[C@@H](C)[C@@H](O)[C@H]1C(=O)N[C@@H](CC)C(=O)N(C)CC(=O)N(C)[C@@H](CC(C)C)C(=O)N[C@@H](C(C)C)C(=O)N(C)[C@@H](CC(C)C)C(=O)N[C@@H](C)C(=O)N[C@H](C)C(=O)N(C)[C@@H](CC(C)C)C(=O)N(C)[C@@H](CC(C)C)C(=O)N(C)[C@@H](C(C)C)C(=O)N1C [CYCLOSPORINE]	1980 nM	490 nM	3850 nM	350 nM		4 nM	400 nM	
[N-]=[N+]=N[C@]1(CO)O[C@@H](n2ccc(N)nc2=O)[C@H](O)[C@@H]1O [4'-AZIDOCYTIDINE]	15600 nM	690 nM	260 nM	120 nM		20 nM	3380 nM	fold change (FC) (Hepatitis C virus [8]): 8; inhibition (Hepatitis C virus [9]): inactive; Activity (Hepatitis C virus [10]): inactive; inhibition (Hepatitis C virus [11]): Active; fold change (FC) (Hepatitis C virus [12]): 3
C/C=C/C[C@@H](C)[C@@H](O)[C@H]1C(=O)N[C@@H](CC)C(=O)N(C)[C@H](C)C(=O)N(CC)[C@@H](C(C)C)C(=O)N[C@@H](C(C)C)C(=O)N(C)[C@@H](CC(C)C)C(=O)N[C@@H](C)C(=O)N[C@H](C)C(=O)N(C)[C@@H](CC(C)C)C(=O)N(C)[C@@H](CC(C)C)C(=O)N(C)[C@@H](C(C)C)C(=O)N1C [ALISPORIVIR]	2760 nM	360 nM	3010 nM	2720 nM	40 nM	4 nM	410 nM	Activity (Hepatitis C virus [13]): Active; Activity [14]: Non-toxic; inhibition at 5 µg/mL (Hepatitis C virus [15]): 96.5%; inhibition at 0.82 µM (Hepatitis C virus [16]): 96.5%; inhibition (Hepatitis C virus [17]): inactive; Activity [18]: Non-toxic; inhibition (Hepatitis C virus [19]): inactive; inhibition (Hepatitis C virus [20]): inactive; inhibition (Hepatitis C virus [21]): Active; inhibition (Hepatitis C virus [22]): inactive; Activity [23]: Non-toxic; Activity (Hepatitis C virus [24]): Active
CCC[C@H](NC(=O)[C@@H]1[C@H]2CCC[C@H]2CN1C(=O)[C@@H](NC(=O)[C@@H](NC(=O)c1cnccn1)C1CCCCC1)C(C)(C)C)C(=O)C(=O)NC1CC1 [TELAPREVIR]		14000 nM		90 nM	580 nM	790 nM	1020 nM	inhibition at 5 µg/mL (Hepatitis C virus [15]): 96.5%; inhibition at 0.82 µM (Hepatitis C virus [16]): 96.5%; fold change (FC) (Hepatitis C virus [25]): 4; inhibition (Hepatitis C virus [17]): inactive; inhibition (Hepatitis C virus [26]): inactive; inhibition (Hepatitis C virus [22]): inactive
NC(=O)c1ncn([C@@H]2O[C@H](CO)[C@@H](O)[C@H]2O)n1								inhibition (Hepatitis C virus [27]): inactive; inhibition (Hepatitis C virus [28]): inactive
COc1ccc2c(O[C@@H]3C[C@H]4C(=O)N[C@]5(C(=O)O)C[C@H]5/C=C\CCCCC[C@H](NC(=O)OC5CCCC5)C(=O)N4C3)cc(-c3csc(NC(C)C)n3)nc2c1 [CILUPREVIR]	2160 nM	310 nM	170 nM	100 nM		1250 nM	290 nM	inhibition (Hepatitis C virus [29]): inactive; fold change (FC) (Hepatitis C virus [30]): 50
